In data set [1] the test system is Mus musculus. Briefly: Antiosteoporotic activity in ddY mouse model of OVX-induced osteoporosis assessed as reduction in trabecular separation in femur bone at 1 mg/kg, po administered once daily via gavage for 4 weeks by microcomputed tomographic analysis. The data set is classed as functional, organism-based. In short, it runs like this:
(§1)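 Female ddY mice were ovariectomized. Oral gavage began 1 week after surgery and ran once daily for 28 d. Vehicle was 300 μL PBS containing 0.5% (v/v) DMSO, also given to sham and OVX controls. Mice were then euthanized and femur and tibia fixed for CT imaging. Values are mean ± SD of four mice.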

Data set [2] concerns BMDM. Briefly: Suppression of NFATc1 expression in M-CSF induced C57BL/6 mouse bone marrow macrophages at 0.5 uM measured over 5 days by Western blot analysis. The data set is classed as functional, cell-based. In short, it runs like this: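 C57BL/6 BMM were kept proliferating with M-CSF in the absence of RANKL and treated with compound (0.5 or 10 μM). NFATc1 expression was followed over the culture period by Western blot.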

Data set [3] relates to Mus musculus. Description: Antiosteoporotic activity in ddY mouse model of OVX-induced osteoporosis assessed as increase in new bone volume in femur bone at 1 mg/kg, po administered once daily via gavage for 4 weeks by microcomputed tomographic analysis. The format is functional, organism-based. In short, it runs like this: as §1
For data set [4], the system named is BMDM. Briefly: Inhibition of RANKL-induced osteoclastogenesis in C57BL/6 mouse bone marrow macrophages assessed as reduction in NFATc1 expression at 0.5 uM measured over 5 days by Western blot analysis. The data set is classed as functional, cell-based. In a few lines:
(§2)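 C57BL/6 BMM were grown with M-CSF plus RANKL over the course of osteoclastogenesis, treated at 0.5 or 10 μM. NF-κB and NFATc1 were followed by Western blot. The negative control was M-CSF only.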
In general terms: In western blotting, separated proteins are transferred to a membrane and probed.

The subject of data set [5] is Mus musculus. Briefly: Antiosteoporotic activity in ddY mouse model of OVX-induced osteoporosis assessed as increase in trabecular number in femur bone at 1 mg/kg, po administered once daily via gavage for 4 weeks by microcomputed tomographic analysis. The format is functional, organism-based. In a few lines:
as §1

The test system of data set [6] is Mus musculus. Briefly: Antiosteoporotic activity in ddY mouse model of OVX-induced osteoporosis assessed as increase in ratio of bone volume/trabecular volume in femur bone at 1 mg/kg, po administered once daily via gavage for 4 weeks by microcomputed tomographic analysis. The format is functional, organism-based. In a few lines:
as §1

Data set [7] relates to BMDM. Briefly: Inhibition of RANKL-induced osteoclastogenesis in C57BL/6 mouse bone marrow macrophages assessed as effect on NFkappaB expression at 10 uM measured over 5 days by Western blot analysis. The format is functional, cell-based. In short, it runs like this:
as §2

The subject of data set [8] is MC3T3-E1. Briefly: Induction of osteoblast differentiation in mouse MC3T3-E1 cells assessed as increase in osteocalcin expression at 50 uM after 7 days by Western blot analysis relative to control. The data set is classed as functional. In a few lines:
(§3)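 MC3T3-E1 cells were differentiated with osteoblast differentiation factors, with or without 50 μM compound, for 21 d. The negative control lacked differentiation factors. Osteocalcin in culture medium was measured by Western blot at 7, 14 and 21 d. Values are mean ± SD of three independent experiments.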

For data set [9], the system named is MC3T3-E1. Description: Induction of osteoblast differentiation in ascorbic acid/beta-glycerophosphate-induced mouse MC3T3-E1 cells assessed as increase in RUNX2 expression at 50 uM after 14 days by Western blot analysis relative to control. The format is functional. In a few lines:
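MC3T3-E1 cells were induced with osteoblast differentiation factors, with or without 50 μM compound, for 21 d. Cells were harvested at 7, 14 and 21 d and RUNX2 was quantified by Western blot against untreated differentiated cells. The negative control lacked differentiation factors. Values are mean ± SD of three independent experiments.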

Data set [10] relates to MC3T3-E1. Description: Induction of osteoblast differentiation in mouse MC3T3-E1 cells co-cultured with C57BL/6 mouse bone marrow macrophages assessed as activation of ALP production at 10 uM measured on day 14 relative to control. The data set is classed as functional. In short, it runs like this: (§4)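 MC3T3-E1 cells were cocultured with C57BL/6 BMM in differentiation factors for both cell types, with 10 μM compound, and grown for 21 d. ALP production was measured at 7, 14 and 21 d after coculture induction, relative to untreated cells.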

For data set [11], the system named is BMDM. Briefly: Inhibition of M-CSF/RANKL-induced osteoclast differentiation in C57BL/6 mouse bone marrow macrophages co-cultured with mouse MC3T3-E1 cells assessed as reduction in multinucleated TRAP+ cells at 10 uM measured on day 6 by TRAP staining-based inverted microscopic analysis. The format is functional, cell-based. In short, it runs like this: (§5)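 C57BL/6 BMM were cocultured with MC3T3-E1 preosteoblasts in osteoclast and osteoblast differentiation factors. The negative control had M-CSF only. Compound was added at a final 10 μM. TRAP staining and inverted-microscope inspection were done on day 6.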

Data set [12] has as its system MC3T3-E1. Briefly: Induction of osteoblast differentiation in ascorbic acid/beta-glycerophosphate-induced mouse MC3T3-E1 cells co-cultured with C57BL/6 mouse bone marrow macrophages assessed as increase in osteocalcin expression at 10 uM measured on day 7 by Western blot analysis. The data set is classed as functional, cell-based. In a few lines:
(§6)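 MC3T3-E1 and C57BL/6 BMM cocultures were given osteoblast plus osteoclast differentiation factors, with or without 10 μM compound, for 21 d. The negative control had M-CSF only. Osteocalcin in culture medium was quantified by Western blot at 7, 14 and 21 d.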

Data set [13] deals with MC3T3-E1. Description: Induction of osteoblast differentiation in mouse MC3T3-E1 cells assessed as increase in osteocalcin expression at 50 uM after 14 days by Western blot analysis relative to control. The format is functional. In short, it runs like this:
as §3

A further data set relates to PC-3. Briefly: Antiproliferative activity against human PC3 cells after 24 hrs by MTT assay. The format is functional. Conditions: PC-3, 24 h, read-out: LD50 (the source's name). In a few lines:
(§7)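 Cells were maintained in DMEM at 37 °C under 5% CO2. Growth and survival were estimated by MTT assay, and the value is reported as LD50.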
Background: Tetrazolium dyes change colour on reduction, which living cells bring about.

The nature of data set [14]: Inhibition of M-CSF/RANKL-induced osteoclast differentiation in C57BL/6 mouse bone marrow macrophage assessed as reduction in bone resorption at 7.8 uM treated for 3 days starting from 6 days post M-CSF/RANKL-stimulation by europium-conjugated collagen based time-resolved fluorescence assay relative to control. The format is functional, BMDM. The arrangement: scale not given: the % may be the effect or the level left. In short, it runs like this: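 Mature multinucleated osteoclasts differentiated from C57BL/6 BMM were exposed to compound for 3 d in a bone resorption assay. Resorption was compared with untreated mature osteoclasts.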

The test system of data set [15] is MC3T3-E1. Description: Induction of osteoblast differentiation in ascorbic acid/beta-glycerophosphate-induced mouse MC3T3-E1 cells co-cultured with C57BL/6 mouse bone marrow macrophages assessed as increase in osteocalcin expression at 10 uM measured on day 14 by Western blot analysis. The data set is classed as functional, cell-based. In short, it runs like this: as §6

The subject of data set [16] is MC3T3-E1. Description: Induction of osteoblast differentiation in mouse MC3T3-E1 cells co-cultured with C57BL/6 mouse bone marrow macrophages assessed as activation of ALP production at 10 uM measured on day 21 relative to control. The data set is classed as functional. In short, it runs like this:
as §4

Another data set relates to B16-F10. Description: Antiproliferative activity against mouse B16F10 cells after 24 hrs by MTT assay. The data set is classed as functional. Particulars: B16-F10, 24 h, read-out: LD50 (the source's name). In a few lines: as §7
Data set [17] has as its system MC3T3-E1. Description: Induction of osteoblast differentiation in ascorbic acid/beta-glycerophosphate-induced mouse MC3T3-E1 cells co-cultured with C57BL/6 mouse bone marrow macrophages at 10 uM measured on day 6 by TRAP staining-based inverted microscopic analysis. The format is functional, cell-based.
Data set [18] relates to BMDM. Description: Inhibition of M-CSF/RANKL-induced osteoclast differentiation in C57BL/6 mouse bone marrow macrophages co-cultured with mouse MC3T3-E1 cells assessed as reduction in multinucleated TRAP+ cells measured on day 6 by TRAP staining-based inverted microscopic analysis. The data set is classed as functional, cell-based. In a few lines: as §5
Data set [19] is described as follows: Cytotoxicity against human ASC cells after 24 hrs by MTT assay. The format is cell-based. Particulars: read-out: LD50. In short, it runs like this:
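Human adipose-derived mesenchymal stem cells were grown in CB-ADMSC-GM medium at 37 °C under 5% CO2. Cell growth and survival were measured by MTT assay and reported as LD50.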

Active and inactive are the calls of the source. No cut-off for these calls is given here.

Consider two molecules from ChEMBL document CHEMBL4364291, “Benzylideneacetone Derivatives Inhibit Osteoclastogenesis and Activate Osteoblastogenesis Independently Based on Specific Structure-Activity Relationship” (J Med Chem, 2019).

For `COc1ccc(/C=C/C(C)=O)cc1O`, the result with Mus musculus [1], with BMDM [2], in the data set on Mus musculus [3], with Mus musculus [5] and with Mus musculus [6] was Active. In addition, the inhibition result in the data set with BMDM [4] is “Active”.

As to `CC(=O)/C=C/c1ccc(O)c(O)c1`, the inhibition entry in the data set with BMDM [7] was “inactive”. In addition, the “fold change (FC)” value with MC3T3-E1 [8] is recorded as 1.8; in the data set with MC3T3-E1 [9], 1.4; in the data set with MC3T3-E1 [13], 4.1. The Activity with MC3T3-E1 [10] is on record as 110%; in data set [14], “<=59%”; in the data set with MC3T3-E1 [16], 100%. For the same molecule, the inhibition entry in the data set on BMDM [11] was “Active”. The result in the data set on MC3T3-E1 [12], in the data set with MC3T3-E1 [15] and in the data set with MC3T3-E1 [17] was Active. Besides, the CC50 worked out at 66 µM in the data set on PC-3 and 65 µM with B16-F10. For the same molecule, in the data set with BMDM [18], the inhibition result is “Dose-dependent effect”. In [19], the CC50 at 24 h is 2800 µM.
